# Results as given in ChEMBL document CHEMBL4689842, “EUbOPEN Chemogenomics Library wave 1” (2021).
# Tested on: HEK-293T
# Experiment: Multiplex assay against HEK293T;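 as to Population Tubulin-Different-Phenotype (%): share of the cells with healthy nuclei that show this phenotype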
# Format: toxicity, cell-based
# Details: human
# Outline: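 Live cells were stained at seeding with Hoechst33342, BioTracker Green Microtubule Cytoskeleton Dye, MitoTracker Red and Annexin V Alexa Fluor 680, then imaged on a CQ1 microscope at 37°C and 5% CO2 after compound addition. CellPathfinder machine-learning gating split cells into Hoechst high-intensity objects or normal cells. Normal cells were split into healthy, pyknosed or fragmented nuclei, and pyknosed cells into mitotic or apoptotic. Tubulin, mitochondrial-mass and membrane-permeability phenotypes are per cents of healthy-nucleus cells.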
# [1] = 12 h, 1 µM, compound concentration 1 uM, replicate 1
# [2] = 12 h, 1 µM, compound concentration 1 uM, replicate 2
# [3] = 12 h, 10 µM, compound concentration 10 uM, replicate 1
# [4] = 12 h, 10 µM, compound concentration 10 uM, replicate 2
# [5] = 24 h, 1 µM, compound concentration 1 uM, replicate 1
# [6] = 24 h, 1 µM, compound concentration 1 uM, replicate 2
# [7] = 24 h, 10 µM, compound concentration 10 uM, replicate 1
# [8] = 24 h, 10 µM, compound concentration 10 uM, replicate 2
structure (smiles),measurement,setting,value
COc1cccc2cc(-c3nc([C@H]4CC[C@H](C(=O)O)CC4)n4ncnc(N)c34)[nH]c12 [OSI-027],Population Apoptotic (%),[1],25%
same,Population Fragmented Nuclei (%),[1],14%
same,Population Healthy Nuclei (%),[1],55%
same,Population Hoechst High Intensity Objects (%),[1],16%
same,Population Membrane Permeable-Phenotype (%),[1],3%
same,Population Mitochondria Different-Phenotype (%),[1],10%
same,Population Mitotic Cells (%),[1],74%
same,Population Normal (%),[1],83%
same,Population Pyknosed Nuclei (%),[1],29%
same,Population Tubulin-Different-Phenotype (%),[1],5%
same,Total Cell Count,[1],587
same,Population Apoptotic (%),[2],9%
same,Population Fragmented Nuclei (%),[2],6%
same,Population Healthy Nuclei (%),[2],85%
same,Population Hoechst High Intensity Objects (%),[2],6%
same,Population Membrane Permeable-Phenotype (%),[2],2%
same,Population Mitochondria Different-Phenotype (%),[2],13%
same,Population Mitotic Cells (%),[2],90%
same,Population Normal (%),[2],93%
same,Population Pyknosed Nuclei (%),[2],7%
same,Population Tubulin-Different-Phenotype (%),[2],10%
same,Total Cell Count,[2],997
same,Population Apoptotic (%),[3],23%
same,Population Fragmented Nuclei (%),[3],32%
same,Population Healthy Nuclei (%),[3],40%
same,Population Hoechst High Intensity Objects (%),[3],22%
same,Population Membrane Permeable-Phenotype (%),[3],8%
same,Population Mitochondria Different-Phenotype (%),[3],2%
same,Population Mitotic Cells (%),[3],76%
same,Population Normal (%),[3],77%
same,Population Pyknosed Nuclei (%),[3],27%
same,Population Tubulin-Different-Phenotype (%),[3],2%
same,Total Cell Count,[3],379
same,Population Apoptotic (%),[4],10%
same,Population Fragmented Nuclei (%),[4],9%
same,Population Healthy Nuclei (%),[4],85%
same,Population Hoechst High Intensity Objects (%),[4],5%
same,Population Membrane Permeable-Phenotype (%),[4],0%
same,Population Mitochondria Different-Phenotype (%),[4],8%
same,Population Mitotic Cells (%),[4],89%
same,Population Normal (%),[4],94%
same,Population Pyknosed Nuclei (%),[4],5%
same,Population Tubulin-Different-Phenotype (%),[4],5%
same,Total Cell Count,[4],1068
same,Population Apoptotic (%),[5],22%
same,Population Fragmented Nuclei (%),[5],15%
same,Population Healthy Nuclei (%),[5],60%
same,Population Hoechst High Intensity Objects (%),[5],19%
same,Population Membrane Permeable-Phenotype (%),[5],15%
same,Population Mitochondria Different-Phenotype (%),[5],8%
same,Population Mitotic Cells (%),[5],77%
same,Population Normal (%),[5],80%
same,Population Pyknosed Nuclei (%),[5],24%
same,Population Tubulin-Different-Phenotype (%),[5],20%
same,Total Cell Count,[5],478
same,Population Apoptotic (%),[6],4%
same,Population Fragmented Nuclei (%),[6],7%
same,Population Healthy Nuclei (%),[6],83%
same,Population Hoechst High Intensity Objects (%),[6],8%
same,Population Membrane Permeable-Phenotype (%),[6],6%
same,Population Mitochondria Different-Phenotype (%),[6],13%
same,Population Mitotic Cells (%),[6],95%
same,Population Normal (%),[6],91%
same,Population Pyknosed Nuclei (%),[6],8%
same,Population Tubulin-Different-Phenotype (%),[6],37%
same,Total Cell Count,[6],849
same,Population Apoptotic (%),[7],12%
same,Population Fragmented Nuclei (%),[7],29%
same,Population Healthy Nuclei (%),[7],53%
same,Population Hoechst High Intensity Objects (%),[7],14%
same,Population Membrane Permeable-Phenotype (%),[7],10%
same,Population Mitochondria Different-Phenotype (%),[7],3%
same,Population Mitotic Cells (%),[7],87%
same,Population Normal (%),[7],85%
same,Population Pyknosed Nuclei (%),[7],17%
same,Population Tubulin-Different-Phenotype (%),[7],6%
same,Total Cell Count,[7],371
same,Population Apoptotic (%),[8],0%
same,Population Fragmented Nuclei (%),[8],18%
same,Population Healthy Nuclei (%),[8],78%
same,Population Hoechst High Intensity Objects (%),[8],5%
same,Population Membrane Permeable-Phenotype (%),[8],5%
same,Population Mitotic Cells (%),[8],100%
same,Population Normal (%),[8],94%
same,Population Pyknosed Nuclei (%),[8],2%
same,Population Tubulin-Different-Phenotype (%),[8],10%
same,Total Cell Count,[8],1604
